B1: tRNA (parent)
chain: GUUCCGUUGGCGUAAUGGUAACGCGUCUCCCUCCUAAGGAGAAGACUGCGGGUUCGAGUCCCGUACGGAACG

Variants at the floor of the assay were thinned out.

The variants in this data set derive from B1. In words: yeast fitness relative to wild type (ratio to wild type); higher = fitter; tRNA-Arg(CCU), competitive growth, 37 C, YPD. The method in brief:
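Changes in genotype frequencies gave Darwinian fitness relative to wild type. Frequencies were read by 100-nucleotide paired-end sequencing of gene amplicons before and after pooled Saccharomyces cerevisiae strains, carrying tRNA-Arg(CCU) gene variants at the native locus, were competed in YPD at 37°C for 24 hours in six replicates. A genotype was kept only with ≥ 100 starting reads, and estimates < 0.5 were set to 0.5.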
As for A20U C29U C62A, the yeast fitness was determined as 0.543.
In the case of A20U C31G C55G C60G C66U, the yeast fitness was no more than 0.5.
On to A20G C49U, for which the yeast fitness is 0.922.
With A20G C49G, the yeast fitness is 0.855.
For A20U A21C C22U U53C U64A, the yeast fitness is 0.77.
Take A20U C30U: the yeast fitness was 0.783.
Consider A20U C24U A42U C46A C55U C61G A69C, for which the yeast fitness stood at 0.59.
Turning to A20U A43G A57C U59A A65C, the yeast fitness was no more than 0.5.
Then A20G C27U A45C A57C, with no more than 0.5; and A20G C49G U59A, with 0.556.
For A20U C22U C33U, the yeast fitness was no more than 0.5.
For the variant A20U C27A A40G A69U, the yeast fitness was no more than 0.5.
For A20G G63A the value was 0.903; for A20G G63C, 0.837.
Regarding A20U C29G C61U, the yeast fitness is no more than 0.5.
For the variant A20G G41A G67C, the yeast fitness came to 0.601.
For A20G G50C C61U, the yeast fitness was no more than 0.5.
In the case of A20U A69C, the yeast fitness came out at 0.979.
Take A20U A69U: the yeast fitness came out at 1.05.
Consider A20G U28C A40C, for which the yeast fitness amounted to 0.634.
Then A20G U28C A40U, with 1.04; and A20U A40G G44C, with no more than 0.5; and A20G G23C G38C, with no more than 0.5.
For A20G G23A G38C G63A C66A, the yeast fitness is no more than 0.5.
With A20U C29A C30A U53G C62A, the yeast fitness was found to be 0.545.
On to A20U C29G C49G, for which the yeast fitness was 0.5.
A20U A37C: the yeast fitness came to 0.723.
A20U C29G C49G U54C G63C: the yeast fitness turned out to be 0.535.
A20G G23A C33G A69U: the yeast fitness is no more than 0.5.
In the case of A20G C55A, the yeast fitness amounted to 0.585.
For A20G C55G, the yeast fitness is 0.586.
As to A20G C29A G68A, the yeast fitness stood at 0.613.
For A20U C34A G58A the value was no more than 0.5; for A20U A36G C55G G56A, no more than 0.5; for A20G U64A, 0.902.
On to A20G U64G, for which the yeast fitness came to 0.817.
Regarding A20G U64C, the yeast fitness was found to be 0.929.
For A20G G23A G38C the value was 0.656.
Take A20G G39U A40C: the yeast fitness is no more than 0.5.
For A20U A40G U64A, the yeast fitness was 0.508.
Turning to A20U C22U C46U A57G, the yeast fitness was no more than 0.5.
For A20G U35A A40C G52A C60A C61G, the yeast fitness is 0.6.
As for A20G G25A C34A G50C, the yeast fitness was 0.578.
Take A20G C60G A70C: the yeast fitness turned out to be 0.604.
Then A20G C49U A69U, with 0.779.
On to A20U A40U C46G C62G C66U A70C, for which the yeast fitness turned out to be 0.573.
With A20G C34A U47A C61G, the yeast fitness was no more than 0.5.
In the case of A20G G41A C61U, the yeast fitness came out at 0.644.
On to A20U C22G, for which the yeast fitness is 0.633.
As for A20G G25A C33U G39A A57G U59C, the yeast fitness is no more than 0.5.
Regarding A20U C29G A43U C66U, the yeast fitness was no more than 0.5.
With A20G C29U A37G C66U, the yeast fitness was no more than 0.5.
For A20G U32C A57G, the yeast fitness turned out to be 0.724.
As to A20G G25C C34U G41A C49G, the yeast fitness was no more than 0.5.
Then A20U A36G C55G A65U, with 0.52.
In the case of A20G C34U G38A A43G G68U, the yeast fitness is no more than 0.5.
For A20U C29G G38C G39A A43C C60G A65C, the yeast fitness is no more than 0.5.
As for A20G C34G C62U, the yeast fitness was no more than 0.5.
With A20G U32A C34G A43G G50C U64A, the yeast fitness is no more than 0.5.
With A20U A45G, the yeast fitness worked out at 0.843.
A20U A45C: the yeast fitness amounted to 0.621.
Turning to A20G C33G C49A U54G A65G, the yeast fitness was no more than 0.5.
Turning to A20G U35C G50C, the yeast fitness is no more than 0.5.
For A20U A45G C46U C66U the value was 0.626; for A20G U26A U35A A37U, 0.55; for A20G G68U, 0.866.
On to A20G G68C, for which the yeast fitness is 0.758.
For A20G G41A A70G, the yeast fitness was 0.571.
Consider A20G G25C C49A, for which the yeast fitness was no more than 0.5.
For the variant A20G G25C C49U, the yeast fitness is 0.76.
Turning to A20G U26A C61G A65C, the yeast fitness was 0.518.
Take A20U A45U C62A A70C: the yeast fitness amounted to 0.505.
Consider A20G G38C C66A, for which the yeast fitness is no more than 0.5.
A20U C24G C55A: the yeast fitness was no more than 0.5.
Regarding A20G G41A C60G A65G, the yeast fitness is 0.585.
Regarding A20G G50C C61A A69G, the yeast fitness was no more than 0.5.
A20U C30G G63A: the yeast fitness is no more than 0.5.
Regarding A20G C27G A43U G68C, the yeast fitness turned out to be 0.582.
On to A20G C30G, for which the yeast fitness was 0.593.
Turning to A20G C30A, the yeast fitness is 1.
Turning to A20G C30U, the yeast fitness stood at 0.871.
With A20U A57G, the yeast fitness came out at 0.752.
Then A20U A57C, with 0.644.
As for A20G C46U A57C, the yeast fitness was 0.514.
As to A20G C31U A65U, the yeast fitness was 0.695.
Consider A20U C22A C61A C62G, for which the yeast fitness is no more than 0.5.
On to A20G C27G G48A, for which the yeast fitness was no more than 0.5.
For the variant A20G C34U G38A A43G, the yeast fitness is no more than 0.5.
Consider A20U C22A U32G, for which the yeast fitness was no more than 0.5.
For A20G C33A A57G the value was 0.52.
Regarding A20U C29U A37U, the yeast fitness is no more than 0.5.
On to A20G C31G C46G G50A, for which the yeast fitness was no more than 0.5.
Take A20U C31A A37C A45G G68A: the yeast fitness is no more than 0.5.
With A20U C29U C30U U59A, the yeast fitness stood at 0.636.
Regarding A20G C33A A37G C62A, the yeast fitness was no more than 0.5.
For the variant A20U A42C G56A, the yeast fitness is no more than 0.5.
As for A20U C27G C34U U35C A36C, the yeast fitness amounted to 0.921.
For A20U C30G C33U G58C, the yeast fitness is no more than 0.5.
On to A20U C24A A40C G50C C66U, for which the yeast fitness was no more than 0.5.
Then A20G U59G A65U, with 1.05; and A20U C29U C49G C55A, with 0.522.
Then A20G C46A, with 0.925.
Then A20G C46G, with 0.942; and A20G C29U A57C, with no more than 0.5; and A20U C29A C30U A36U A70C, with 0.594.
Consider A20G U28C, for which the yeast fitness is 0.934.
With A20G U47G G68U, the yeast fitness is no more than 0.5.
For A20U C27G, the yeast fitness stood at 0.642.
Regarding A20U A36U G44A G51C G52A, the yeast fitness was no more than 0.5.
Regarding A20U C34A G67A, the yeast fitness was no more than 0.5.
A20G C27G A43U G63A G68C: the yeast fitness was no more than 0.5.
Turning to A20U C33U G38C A40U G44C G51C C60U, the yeast fitness came out at 0.558.
For A20G C31U A36U the value was 0.53; for A20G U26C A42U, 0.715; for A20G C33A A43U G44A A69C, no more than 0.5.
Consider A20G C27U C33G A43G A57G C61U C62U, for which the yeast fitness is no more than 0.5.
Regarding A20U C34A G41C G56C, the yeast fitness was no more than 0.5.
Then A20U C24G A70G, with no more than 0.5.
Then A20G G23C G63C, with 0.613; and A20G C49U C66U, with 0.684; and A20U A40U C46A, with 0.613.
As for A20U A40C, the yeast fitness worked out at 0.712.
A20U A40U: the yeast fitness is 0.654.
For A20G G23A C33G, the yeast fitness came to 0.629.
Turning to A20U A36G G38A A40U, the yeast fitness was 0.501.
Regarding A20G C33U G39A A69C, the yeast fitness is no more than 0.5.
Consider A20G C29G A37G G67C, for which the yeast fitness is no more than 0.5.
For A20G G58A A70C, the yeast fitness was 0.836.
A20G U35C A36G: the yeast fitness came to 0.727.
For A20U A40C A42U the value was no more than 0.5; for A20G C29U C34U G50A C55G, no more than 0.5; for A20G U28A U53A, no more than 0.5.
For the variant A20U C22G C60G C66G, the yeast fitness was no more than 0.5.
For A20U A36G A37G C55G, the yeast fitness came out at 0.546.
With A20U A65U A70C, the yeast fitness turned out to be 0.568.
On to A20U A45C G51U A65G, for which the yeast fitness is no more than 0.5.
Take A20U A36C A43U: the yeast fitness worked out at 0.641.
In the case of A20G G50C U54G, the yeast fitness was no more than 0.5.
Then A20U A42U, with 0.742; and A20U A42G, with 0.797.
For A20U C31A A69C, the yeast fitness turned out to be 0.624.
Turning to A20G U28A A37G C55G, the yeast fitness was found to be 0.578.
As to A20U C22G G23A A43U G48A, the yeast fitness is no more than 0.5.
In the case of A20U C31U G38A A69C, the yeast fitness was no more than 0.5.
For A20G G25A C66U, the yeast fitness came to 0.682.
As for A20G C60G A69C, the yeast fitness is no more than 0.5.
For A20G U53A, the yeast fitness came out at 0.692.
A20G U53G: the yeast fitness was found to be 0.571.
With A20U A21U A69U, the yeast fitness is 0.675.
As for A20U C29G C33U A65C C66U, the yeast fitness is no more than 0.5.
Consider A20G G52A, for which the yeast fitness is 0.664.
For A20U C30A G67U, the yeast fitness came to 0.527.
As to A20U A21G C22A G48A C49G, the yeast fitness was no more than 0.5.
In the case of A20U C34A C49U G58C C62A A69C, the yeast fitness is no more than 0.5.
Then A20G C33A G44A, with 0.535; and A20U C22U C34A U64C, with no more than 0.5; and A20U A45C C55U A57U, with no more than 0.5.
For A20G C49U C66U A70C, the yeast fitness was no more than 0.5.
On to A20U C29G A65U, for which the yeast fitness is no more than 0.5.
A20U C22A A45C U53A: the yeast fitness is 0.594.
For A20U C24U A42U C46A G56A G67A the value was no more than 0.5; for A20G U28A A40G, no more than 0.5.
In the case of A20U A57U A65C A70G, the yeast fitness is no more than 0.5.
Then A20U A40G G50A, with no more than 0.5; and A20G C29U G38A G48C C62G, with no more than 0.5; and A20G C31G C55G A70G, with no more than 0.5.
Regarding A20U C24U C29G C49G G63C, the yeast fitness is no more than 0.5.
